# According to ChEMBL document CHEMBL1938334, “Quinoline tricyclic derivatives. Design, synthesis and evaluation of the antiviral activity of three new classes of RNA-dependent RNA polymerase inhibitors” (Bioorg Med Chem, 2011):
# System: Vesicular stomatitis Indiana virus
# Assay: Antiviral activity against clinical isolate Vesicular stomatitis Indiana virus infected in african green monkey Vero 76 cells assessed as reduction of virus-induced plaque formation after 2 days using crystal violet staining
# Format: functional, organism-based
# Conditions: 48 h
row,Compound,EC50
1,Clc1c2ncccc2cc2nn[nH]c12,> 100 µM
2,Oc1ccnc2c(Cl)c3nccnc3cc12,> 90 µM
3,CC(C)c1nc2c(Cl)c3ncccc3cc2[nH]c1=O,> 100 µM
4,O=C(CCl)Cn1nnc2c(Cl)c3ncccc3cc21,> 100 µM
5,Oc1ccnc2c(Cl)c3[nH]nnc3cc12,> 100 µM

# System: not listed separately
# Assay: Cytotoxicity against african green monkey Vero 76 cells after 48 to 96 hrs by crystal violet staining
# Format: cell-based
# Conditions: chlorocebus sabaeus
# Summary of the method: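 Vero-76 cells were seeded at 4×10^5 cells/mL in D-MEM with L-glutamine, kanamycin and 10% FBS, then exposed to serial compound dilutions at 37 °C, 5% CO2 for 48–96 h. Viability was read by crystal violet staining. 50% cytotoxic concentration by linear regression relative to untreated controls; mean of three independent determinations.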
row,Compound,CC50
1,Clc1c2ncccc2cc2nn[nH]c12,> 100 µM
2,Oc1ccnc2c(Cl)c3nccnc3cc12,90 µM
3,CC(C)c1nc2c(Cl)c3ncccc3cc2[nH]c1=O,> 100 µM
4,O=C(CCl)Cn1nnc2c(Cl)c3ncccc3cc21,> 100 µM
5,Oc1ccnc2c(Cl)c3[nH]nnc3cc12,> 100 µM

# System: Yellow fever virus
# Assay: Antiviral activity against Yellow fever virus 17D Stamaril Pasteur J07B01 infected in hamster BHK21 cells assessed as inhibition of virus-induced cytopathogenicity after 3 to 4 days by MTT assay
# Format: functional, cell-based
# Conditions: Stamaril Pasteur J07B01, BHK-21
# Summary of the method: (§1)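 Host cells were seeded in 96-well plates at 3×10^4 cells/well (MDBK) or 5×10^4 cells/well (BHK-21) and grown to confluent monolayers overnight. They were infected at m.o.i. 0.01 in maintenance MEM with 0.5% inactivated FBS. Serial compound dilutions were added after 1 h. Viability was read by MTT after 3–4 days at 37 °C. EC50 was taken by linear regression against untreated controls. Mean of three determinations.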
row,Compound,EC50
1,Clc1c2ncccc2cc2nn[nH]c12,> 100 µM
2,Oc1ccnc2c(Cl)c3nccnc3cc12,> 85 µM
3,CC(C)c1nc2c(Cl)c3ncccc3cc2[nH]c1=O,> 100 µM
4,O=C(CCl)Cn1nnc2c(Cl)c3ncccc3cc21,> 85 µM
5,Oc1ccnc2c(Cl)c3[nH]nnc3cc12,> 100 µM

# System: Reovirus sp.
# Assay: Antiviral activity against Reovirus type-1 3651 infected in hamster BHK21 cells assessed as inhibition of virus-induced cytopathogenicity after 3 to 4 days by MTT assay
# Format: functional, organism-based
# Conditions: Reovirus sp., 3651, BHK-21
# Summary of the method: as §1
row,Compound,EC50
1,Clc1c2ncccc2cc2nn[nH]c12,> 100 µM
2,Oc1ccnc2c(Cl)c3nccnc3cc12,> 85 µM
3,CC(C)c1nc2c(Cl)c3ncccc3cc2[nH]c1=O,> 100 µM
4,O=C(CCl)Cn1nnc2c(Cl)c3ncccc3cc21,> 85 µM
5,Oc1ccnc2c(Cl)c3[nH]nnc3cc12,≥ 100 µM

# System: not listed separately
# Assay: Antiviral activity against Vaccinia virus Lister Elstree infected in african green monkey Vero 76 cells assessed as reduction of virus-induced plaque formation after 3 days using crystal violet staining
# Format: functional, cell-based
# Conditions: 72 h
row,Compound,EC50
1,Clc1c2ncccc2cc2nn[nH]c12,> 100 µM
2,Oc1ccnc2c(Cl)c3nccnc3cc12,> 90 µM
3,CC(C)c1nc2c(Cl)c3ncccc3cc2[nH]c1=O,> 100 µM
4,O=C(CCl)Cn1nnc2c(Cl)c3ncccc3cc21,> 100 µM
5,Oc1ccnc2c(Cl)c3[nH]nnc3cc12,> 100 µM

# System: not listed separately
# Assay: Cytotoxicity against BHK21 cells after 48 to 96 hrs by MTT assay
# Format: cell-based, Mesocricetus auratus, BHK-21
# Conditions: hamster
# Summary of the method: (§2)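 MDBK seeded at 6×10^5 and BHK at 1×10^6 cells/mL in MEM-Earle's with L-glutamine, 1 mM pyruvate, kanamycin, plus 10% horse serum (MDBK) or 10% FBS (BHK). Cells were grown at 37 °C, 5% CO2 with serial compound dilutions (DMSO stocks diluted in medium). Viability by MTT after 48–96 h. CC50 was taken by linear regression versus untreated controls; three independent determinations.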
row,Compound,CC50
1,Clc1c2ncccc2cc2nn[nH]c12,> 100 µM
2,Oc1ccnc2c(Cl)c3nccnc3cc12,85 µM
3,CC(C)c1nc2c(Cl)c3ncccc3cc2[nH]c1=O,> 100 µM
4,O=C(CCl)Cn1nnc2c(Cl)c3ncccc3cc21,85 µM
5,Oc1ccnc2c(Cl)c3[nH]nnc3cc12,> 100 µM

# System: Coxsackievirus B5
# Assay: Antiviral activity against Human coxsackievirus B5 Ohio-1 infected in african green monkey Vero 76 cells assessed as reduction of virus-induced plaque formation after 3 days using crystal violet staining
# Format: functional, organism-based
# Conditions: Enterovirus B, Ohio-1, Vero, 72 h
row,Compound,EC50
1,Clc1c2ncccc2cc2nn[nH]c12,> 100 µM
2,Oc1ccnc2c(Cl)c3nccnc3cc12,> 90 µM
3,CC(C)c1nc2c(Cl)c3ncccc3cc2[nH]c1=O,> 100 µM
4,O=C(CCl)Cn1nnc2c(Cl)c3ncccc3cc21,> 100 µM
5,Oc1ccnc2c(Cl)c3[nH]nnc3cc12,> 100 µM

# System: not listed separately
# Assay: Antiviral activity against Bovine viral diarrhea virus 1-NADL infected in MDBK cells assessed as inhibition of virus-induced cytopathogenicity after 3 to 4 days by MTT assay
# Format: functional, cell-based
# Conditions: Bovine viral diarrhea virus isolates and strains
# Summary of the method: as §1
row,Compound,EC50
1,Clc1c2ncccc2cc2nn[nH]c12,> 100 µM
2,Oc1ccnc2c(Cl)c3nccnc3cc12,> 63 µM
3,CC(C)c1nc2c(Cl)c3ncccc3cc2[nH]c1=O,100 µM
4,O=C(CCl)Cn1nnc2c(Cl)c3ncccc3cc21,> 53 µM
5,Oc1ccnc2c(Cl)c3[nH]nnc3cc12,> 100 µM

# System: Human orthopneumovirus
# Assay: Antiviral activity against Human respiratory syncytial virus A2 infected in african green monkey Vero 76 cells assessed as reduction of virus-induced plaque formation after 5 days using crystal violet staining
# Format: functional, organism-based
# Conditions: 120 h
row,Compound,EC50
1,Clc1c2ncccc2cc2nn[nH]c12,> 100 µM
2,Oc1ccnc2c(Cl)c3nccnc3cc12,> 90 µM
3,CC(C)c1nc2c(Cl)c3ncccc3cc2[nH]c1=O,> 100 µM
4,O=C(CCl)Cn1nnc2c(Cl)c3ncccc3cc21,> 100 µM
5,Oc1ccnc2c(Cl)c3[nH]nnc3cc12,> 100 µM

# System: not listed separately
# Assay: Cytotoxicity against MDBK cells after 48 to 96 hrs by MTT assay
# Format: cell-based, Bos taurus
# Conditions: cattle
# Summary of the method: as §2
row,Compound,CC50
1,Clc1c2ncccc2cc2nn[nH]c12,> 100 µM
2,Oc1ccnc2c(Cl)c3nccnc3cc12,63 µM
3,CC(C)c1nc2c(Cl)c3ncccc3cc2[nH]c1=O,> 100 µM
4,O=C(CCl)Cn1nnc2c(Cl)c3ncccc3cc21,53 µM
5,Oc1ccnc2c(Cl)c3[nH]nnc3cc12,> 100 µM

# System: Poliovirus 1
# Assay: Antiviral activity against Human poliovirus 1 strain Sabin Chat infected in african green monkey Vero 76 cells assessed as virus-induced reduction of plaque formation after 2 days using crystal violet staining
# Format: functional, cell-based
# Conditions: Enterovirus C, 48 h
row,Compound,EC50
1,Clc1c2ncccc2cc2nn[nH]c12,> 100 µM
2,Oc1ccnc2c(Cl)c3nccnc3cc12,> 90 µM
3,CC(C)c1nc2c(Cl)c3ncccc3cc2[nH]c1=O,> 100 µM
4,O=C(CCl)Cn1nnc2c(Cl)c3ncccc3cc21,> 100 µM
5,Oc1ccnc2c(Cl)c3[nH]nnc3cc12,> 100 µM

# System: Human alphaherpesvirus 1
# Assay: Antiviral activity against Human herpesvirus 1 strain KOS infected in african green monkey Vero 76 cells assessed as reduction of virus-induced plaque formation after 3 days using crystal violet staining
# Format: functional, organism-based
# Conditions: Human alphaherpesvirus 1, KOS, 72 h
row,Compound,EC50
1,Clc1c2ncccc2cc2nn[nH]c12,> 100 µM
2,Oc1ccnc2c(Cl)c3nccnc3cc12,90 µM
3,CC(C)c1nc2c(Cl)c3ncccc3cc2[nH]c1=O,> 100 µM
4,O=C(CCl)Cn1nnc2c(Cl)c3ncccc3cc21,> 100 µM
5,Oc1ccnc2c(Cl)c3[nH]nnc3cc12,> 100 µM

# System: not listed separately
# Assay: Cytotoxicity against human MT4 cells after 96 hrs by MTT assay
# Format: cell-based
# Conditions: not given
# Summary of the method: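 Exponentially growing MT-4 cells seeded at 1×10^5 cells/mL in RPMI-1640 with 10% FBS, penicillin and streptomycin. Incubated with serial compound dilutions at 37 °C, 5% CO2 for 96 h; viability by MTT. CC50 by linear regression relative to untreated controls; mean of three independent determinations.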
row,Compound,CC50 at 96 h
1,Clc1c2ncccc2cc2nn[nH]c12,> 100 µM
2,Oc1ccnc2c(Cl)c3nccnc3cc12,42 µM
3,CC(C)c1nc2c(Cl)c3ncccc3cc2[nH]c1=O,100 µM
4,O=C(CCl)Cn1nnc2c(Cl)c3ncccc3cc21,21 µM
5,Oc1ccnc2c(Cl)c3[nH]nnc3cc12,> 100 µM

# System: Human immunodeficiency virus 1
# Assay: Antiviral activity against HIV1 3B infected in human MT4 cells assessed as inhibition of virus-induced cytopathogenicity after 4 days by MTT assay
# Format: functional, organism-based
# Conditions: Human immunodeficiency virus 1, 3B, MT4, 96 h
# Summary of the method: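 MT-4 cells (1×10^4 per well) were infected with HIV-1 IIIB at 100 CCID50, m.o.i. 0.01, together with serial compound dilutions. Viability was read by MTT after 4 days at 37 °C. EC50 was taken by linear regression versus untreated controls. Mean of three determinations.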
row,Compound,EC50
1,Clc1c2ncccc2cc2nn[nH]c12,> 100 µM
2,Oc1ccnc2c(Cl)c3nccnc3cc12,> 42 µM
3,CC(C)c1nc2c(Cl)c3ncccc3cc2[nH]c1=O,> 100 µM
4,O=C(CCl)Cn1nnc2c(Cl)c3ncccc3cc21,> 21 µM
5,Oc1ccnc2c(Cl)c3[nH]nnc3cc12,> 100 µM
